High-throughput results (PubChem)
Only some compounds are listed: those with a hit (about 5.3% of all), similar ones and a draw of the others.
Cav3 T inh = inhibitors of human Cav3.2 T-type calcium channel; O95180; Cav3.2-expressing cells, Fluo-4 calcium fluorescence FDSS; active compounds read low; B-score at 10 µM; 100,000 tested, 4% active;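 active means single-dose well whose peak fluorescence ratio is a statistical outlier from its plate by either plate-standardised score or position-corrected B-score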
EphB4 antag = EphB4-ephrin-B2 interaction antagonism. EphB4 LBD / TNYL-RAW-Alexa532 peptide, fluorescence polarization. 97,000 tested, 0.15% active. inhibition, % at 7 µM;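 active means inhibition above the screen-wide mean inhibition plus 3 SD, cut at about 15% in these data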;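 further: 0% = DMSO wells and 100% = excess unlabeled TNYL-RAW peptide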
Plk1 PBD FP = Plk1 (human) PBD binding inhibition; Plk1 PBD phosphopeptide binding, fluorescence polarization; inhibition, %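 (tested at about 20 µM)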; 97,000 tested, 0.13% active; AID 693; in the data active means inhibition above about 34%, passing the limit was not always enough
FAK blocker = FAK (human) kinase inhibition; inhibition, %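 (tested at 7 µM)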; biochemical FAK kinase activity assay; AID 727; 97,000 tested, 0.84% active; in the data active means inhibition above about 19%;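 further: 0% = DMSO and 100% = reference compound high control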
PLK1 kinase inh = blocks human PLK1 kinase activity; P53350; recombinant PLK1 kinase, TR-FRET peptide phosphorylation; inhibition, % at 10 µM; 97,000 tested, 0.53% active; AID 619;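 active means inhibition of 50% or more in the single-concentration screen; inactive means inhibition below 50%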;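 further: 0% = DMSO max control and 100% = H-89 dihydrochloride min control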
HIV Rev-RRE inh = inhibitors of HIV-1 Rev-RRE RNA interaction. 97,000 tested, 0.79% active. inhibition, % at 8 µM. Rev peptide-RRE RNA binding, FRET. P05866;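 active means inhibition above the screen-wide mean plus 3 SD, cut at about 35% in these data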;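 further: 0% = median DMSO wells and 100% = median Neomycin B control wells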
Target sequence (P05866 whole entry, looked up): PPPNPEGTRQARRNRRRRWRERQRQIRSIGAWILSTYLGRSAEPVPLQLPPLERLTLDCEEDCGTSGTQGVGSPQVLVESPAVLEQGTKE
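assay system = Cy5-tagged RRE RNA duplex with fluorescein-tagged Rev peptide | incubation = 5 + 15 min at 25 °C | also added = labelled Rev peptide | measure = % inhibition of FRET ratio versus controls | benchmarks = DMSO wells as 0% and neomycin B wells as 100% inhibition | measured by = FRET fluorescence readout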
Numbers without * were called inactive; . = no result given.

SMILES	Cav3 T inh	EphB4 antag	Plk1 PBD FP	FAK blocker	PLK1 kinase inh	HIV Rev-RRE inh
Cn1cccc1Cc1nnc(SCC(=O)N2CCc3ccccc32)n1-c1ccc(F)cc1	-1.5	.	.	.	.	.
C#CCNC(=O)C1=C[C@H](C2CCCCC2)[C@@H](CCCO)[C@H](OCC)O1	1.8	.	.	.	.	.
O=C(Cc1ccccc1F)Nc1nc(-c2cccs2)cs1	-9.6*	-8	-9	2	-2	1
Cc1cc(C(F)(F)F)nc(NCc2ccc(F)cc2)n1	-5.4*	3	21	0	9	19
C[C@H]1CC[C@]2(O[C@@H](CCO)C[C@H](O)[C@H]2O)O1	0.0063	.	.	.	.	.
CCN(CC)S(=O)(=O)c1ccc(C(=O)NCc2n[nH]c(=S)n2Cc2ccccc2)cc1	-4.1*	0	-11	9	4	2
Cc1ccc(SCCC(=O)NCCSCc2ccccc2C)cc1	-7.6*	-1	11	5	-4	6
CCSc1nc2ccccc2n1CCOc1ccccc1	-3.8*	4	25	2	-12	7
Cc1cc(C(=O)CN2C(=O)NC(c3ccccc3)(c3ccccc3)C2=O)c(C)n1Cc1ccco1	-8.6*	2	10	-2	1	3
CCOC(=O)CN1C(=O)N[C@@H](c2cccc(C(F)(F)F)c2)[C@@H](C(=O)OC)[C@H]1C	-0.054	.	.	.	.	.
Nc1nc(N)c2sc3nc(C(F)(F)F)cc(C(F)(F)F)c3c2n1	0.062	4	-12	2	15	37*
O=C1C(=O)N(CCO)C(c2ccccc2)/C1=C(\O)c1ccccc1 (centres undefined)	0.066	0	-8	4	55*	5
C/C(=N\NC(=O)c1ccc(Cl)c(Cl)c1)c1cccc(NC(=O)C(C)C)c1	-7.1*	-2	-9	-3	-4	6
Cc1nnc(SCc2ccccc2F)n1NCc1cccs1	-0.16	7	-22	-1	-17	-4
CCc1ccccc1NC(=O)CSc1nnc(Cn2cnc3ccccc32)o1	-0.89	1	-18	-2	-5	2
Cc1cc(C)nc(SCc2nnc(SCc3ccccc3Cl)o2)n1	-6.2*	-10	-1	2	-10	3
COc1cccc2c1C(CO)N1C(C#N)C3CC(C(=O)O)C(C1C2)N3C (centres undefined)	0.082	.	.	.	.	.
O=C(Nc1ccccn1)C(=O)N1CCCCC1	-0.43	6	6	-2	-5	7
CNC(=O)c1csc(-c2ccc(C)cc2)n1	-0.58	-4	5	0	-15	4
CCC1ON(c2ccccc2)C2c3nc4ccccc4n3CC12 (centres undefined)	0.83	.	.	.	.	.
O=C(COC(=O)C1=Cc2ccccc2OC1)NC1CCCC1	-2.2	2	13	1	-12	-2
CCOC(=O)c1oc2ccccc2c1CSc1nnnn1-c1ccc(C)cc1	-3.9*	3	-17	1	-16	13
CC(=O)C1=C(C)NC(C)=C(C(C)=O)C1c1ccc(-c2ccccc2Cl)o1	-5.6*	0	-33	-4	-6	-1
Clc1ccc(C(c2nnnn2CCc2ccccc2)N2CCSCC2)cc1 (centres undefined)	-6.8*	2	-13	-9	-1	5
Cc1cc(N)ccc1-n1c(C)ccc1C	-0.83	.	.	.	.	.
SMILES	Cav3 T inh	EphB4 antag	Plk1 PBD FP	FAK blocker	PLK1 kinase inh	HIV Rev-RRE inh
CN(Cc1ccccc1)C(=O)[C@H]1CCC(=O)N1Cc1ccco1	1.1	4	-29	0	-5	2
COC(=O)N1[C@H](C)C=C[C@]1(Cc1ccccc1)C(=O)NCCCNc1ncc(C(F)(F)F)cc1Cl	-2.2	.	.	.	.	.
O=C(NC(=S)Nc1ccccc1)c1cc(-c2ccccc2)nc2ccccc12	-2.3	1	-11	0	-6	2
Cc1ccc(NC(=O)c2nc[nH]c2C(=O)NCC(=O)OC(C)(C)C)cc1	-0.31	.	.	.	.	.
Cc1ccc(C(=O)N/N=C/c2nc3ccccc3n2C)cc1	-0.83	-5	16	5	-14	1
CN(C)C(=C(C#N)C#N)N1CCN(c2ccc(Cl)c(Cl)c2)CC1	-0.52	1	9	-2	-5	5
CCNC(=O)OCC(CC)NC(=O)OCC(C)C (centres undefined)	0.67	-2	-16	0	-11	-2
Cc1cc(NC(=O)C(C)Oc2ccc(Cl)cc2Cl)n(-c2ccccc2)n1 (centres undefined)	-3.5*	-3	0	0	2	2
COCCN1C(=O)N[C@@H](c2ccco2)C(C(C)=O)=C1C	0.56	.	.	.	.	.
Cc1[nH]c2ccccc2c1NC(=O)CN1CCN(c2cccc(C(F)(F)F)c2)CC1	-8.2*	10	-29	6	-8	9
Nn1c(SCC(=O)Nc2cccc(F)c2)nnc1C1CCCCC1	0.61	-4	17	-2	-8	2
Cc1cccc(NC(=O)c2cc(S(=O)(=O)c3ccccc3)ccc2Cl)c1	-5.6*	8	13	-2	-9	15
Cc1ccc(C)c(N2CCN(C(=O)c3ccc(NS(=O)(=O)c4c(C)noc4C)cc3)CC2)c1	-8.3*	2	33	-2	-8	-4
O=c1c2ccccc2nc(SCc2nc(-c3ccccc3)no2)n1-c1ccc(F)cc1	-4.5*	.	.	.	.	.
Cc1ccc(Cl)cc1NC(=O)CSC(N)=O	-4.1	-2	6	1	-20	9
Clc1ccc(-c2noc(CSc3nnc(-c4ccncc4)n3-c3ccccc3)n2)cc1	-4.9*	-3	-11	1	-5	7
CN1CCC(=O)N(CCSc2ccc(Br)cc2)CC1	-0.016	.	.	.	.	.
Cc1ccc(S(=O)(=O)N/N=C/c2c(C)nn(-c3ccccc3)c2C)cc1	-2.5	-6	14	-2	-13	-2
COc1ccc(OCc2nnc(SCC(=O)N3c4ccccc4Sc4ccc(Cl)cc43)o2)cc1	-4.4*	-6	-1	-3	-12	2
N=C1/C(=C\c2ccc(SCc3ccco3)o2)C(=O)N=C2SC=NN12	0.0014	-7	-3	1	-5	59*
COc1ccc(/C=N\NC(=O)C2=NNC(=O)C2C)cc1 (centres undefined)	0.51	3	-9	-2	-7	5
NC(=O)CSc1nc2ccccc2n1Cc1ccccc1F	-1.8	5	-1	3	-7	3
C/C=C\C(=O)Nc1cccc(C2=NOC3(C2)C[C@H](C(N)=O)N(C(=O)[C@H]2CCC(=O)N2)C3)c1 (some centres undefined)	0.78	.	.	.	.	.
COc1cccc2c1C(=O)c1c(O)c3c(c(O)c1C2=O)C[C@@](O)(C(=O)CO)C[C@@H]3O[C@H]1C[C@H](N)[C@H](O)[C@H](C)O1	-5.7*	.	.	.	.	.
